Yeast lifespan up: compounds extending yeast replicative lifespan, primary screen, S. cerevisiae, OD615. S. cerevisiae growth with nicotinamide; deaD strain in restrictive glucose medium. inhibition of the nicotinamide effect, % at 10 µM. 130,000 tested, 0.68% active. AID 775, 2007;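 active means inhibition above a set limit, placed 3 SD over the median of all compounds, cut at about 26% in these data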;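 further: 0% = nicotinamide-treated wells and 100% = cells grown without nicotinamide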
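Material: Modified budding yeast, DeaD strain | Medium: Restrictive glucose medium | Probe or stimulus: 1.5 mM nicotinamide | Dosing: Single dose 10 µM compound, 0.25% DMSO | Times: 48 h at 30 °C | Technique: OD615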
Yeast growth inh: growth inhibitors of yeast BB579 in restrictive medium, primary screen, yeast lifespan-shortening project, S. cerevisiae; OD615, 48 h; inhibition, % at 10 µM; 140,000 tested, 0.51% active; AID 804, 2007;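 active means inhibition above a set limit, 3 SD over the mean compound inhibition, cut at about 44% in these data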
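System: Saccharomyces cerevisiae DeaD strain BB579, replicative lifespan model yeast | Buffer or medium: Restrictive glucose-based CSMM-D medium | Times: 4 h preincubation and 48 h exposure at 30 °C | Detection: OD615 turbidity measurement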
RAM network inh: inhibitors of the yeast RAM network, primary screen, dse1pr::URA3 reporter, 5-FOA selection | 190,000 tested, 1.8% active | inhibition, % at 50 µM | S. cerevisiae dse1pr::URA3 reporter, 5-FOA growth OD615, 2 d; analog-sensitive cbk1-as2 kinase mutant strain;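 active means inhibition above a set limit, 3 SD over mean compound inhibition, cut at about 8.4% in these data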;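 further: 0% = DMSO-only wells with no growth and 100% = 10 µM 1-NA-PP1 full growth; inhibition rescues growth on 5-FOA so higher OD means more RAM inhibition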
WT yeast gro inh: growth inhibition of WT strain, primary screen, mitochondrial fusion inhibitor project, WT and mutant strains, chemical genetic; mitochondrial fusion phenotypic screen; inhibition, % at 10 µM; 190,000 tested, 2.1% active; AID 1362, 2008; in the data active means inhibition above about 58%; tested in S. cerevisiae
RAM 5-FOA: 5-FOA growth of efflux-deficient control yeast, dose response, counter-screen for RAM network inhibitor project, S. cerevisiae, OD615; shares compounds with RAM network inh; S. cerevisiae efflux-deficient reporter strain, 5-FOA growth OD615, 2 days; max inhibition, %; 1,200 tested, under 10 active; call rule not given here;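 further: plate controls were vehicle for no effect and reference inhibitor for full effect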
Starred values were filed as active, the others as inactive; x = not tested or not shown. A selection: hits, their analogues and other compounds. The true share with any hit is near 4.3%.

SMILES	Yeast lifespan up	Yeast growth inh	RAM network inh	WT yeast gro inh	RAM 5-FOA
O=c1c(-c2nnc(SCc3ccc(Cl)cc3Cl)o2)cccn1Cc1ccccc1	4.5	-39.8	12.0*	50.1	0.6
Cc1c(C(=O)N2CCc3ccccc3C2)oc2ccc(S(=O)(=O)N3CC(C)CC(C)C3)cc12 (centres undefined)	4.7	-40.9	11.7*	30.6	9.8
COc1ccc(-c2nnc(SCc3ccccc3F)o2)cc1	-19.1	-47.9	2.4	-10.7	x
COCCN1C(=O)/C(=C/c2ccc(N3CCCC3)cc2C)SC1=S	x	x	16.1*	33.7	3.9
COc1ccc(-c2nnc(SC(C)C(=O)Nc3cccc(Cl)c3)o2)cc1 (centres undefined)	-7.7	-40.9	14.6*	33.0	1.7
CCOC(=O)/C(C#N)=C/c1cn(CCOc2ccc(OC)cc2)c2ccccc12	-0.6	-65.6	13.2*	4.2	4.5
CCOC(=O)c1sc(NC(=O)/C=C/c2cnn(CC)c2C)c(C(=O)OCC)c1C	-0.1	-17.6	11.8*	63.2*	2.8
Cc1ccc(CN2CCSc3ccc(C(=O)NCc4ccco4)cc32)cc1	x	x	13.5*	32.6	2.4
COc1ccc(N2CCN(C(CNC(=O)C(=O)NCc3ccc4c(c3)OCO4)c3ccco3)CC2)cc1 (centres undefined)	x	x	0.1	14.7	x
COc1cc(NC(=O)CSCc2cnn(-c3ccccc3)c2-n2cccc2)cc(OC)c1	-2.5	-52.4	19.8*	30.1	2.4
CN1CCN(C(=O)CCN2C(=O)/C(=C/c3ccccc3Cl)SC2=S)CC1	x	x	1.0	-1.7	x
CCOC(=O)CSc1nc(-c2ccccc2)nc2ccc(F)cc12	6.0	-43.9	12.6*	-7.7	3.0
CCOC(=O)CN1C(=O)Nc2ccc(Br)cc2C1c1ccccc1 (centres undefined)	-3.3	-11.4	3.5	0.7	x
O=C(Nc1ccc(S(=O)(=O)Nc2nccs2)cc1)c1ccc(N2C(=O)c3ccccc3C2=O)cc1	x	x	4.3	0.3	x
CN1CC(=O)N2[C@H](c3ccc4c(c3)OCO4)c3[nH]c4ccccc4c3C[C@@H]2C1=O	x	x	x	-2.5	x
Cc1nc2oc3ccc(F)cc3c(=O)c2cc1C(=O)NC(C)(C)C	x	x	0.1	-13.0	x
COc1ccccc1Nc1nc2c(C)cccc2cc1C#N	1.8	-60.2	13.1*	-5.5	3.5
CCOC(=O)/C(C#N)=C\c1cc(OC)c(OC)cc1[N+](=O)[O-]	x	x	2.6	-3.2	x
COc1ccc(/C=C(\C#N)C(=O)NCCc2ccccc2)cc1OCc1ccccc1	1.6	-9.0	18.1*	35.1	1.9
CCCCCn1c(N2CCN(c3cccc(Cl)c3)CC2)nc2c1c(=O)[nH]c(=O)n2C	-8.0	-42.3	2.9	-2.6	x
CCOc1cc(N2CCOCC2)c(OCC)cc1NC(=O)c1ccc(C)cc1	x	x	2.6	-1.2	x
COc1cccc(CNC(=O)CN2C(=O)CC(c3ccccc3)=Nc3ccccc32)c1	x	x	12.6*	6.2	2.4
N=c1n(CCN2CCCC2)c2ccccc2n1CC(O)c1ccc(Cl)c(Cl)c1 (centres undefined)	x	x	1.7	-1.8	x
O=C(COc1ccccc1)OC(C(=O)c1ccccc1)c1ccccc1 (centres undefined)	-3.6	-45.0	12.4*	4.8	24.6
Cc1ccc(C(=O)C(OC(=O)COc2ccccc2C)c2ccccc2)cc1 (centres undefined)	-20.4	-16.1	14.5*	5.5	4.1
SMILES	Yeast lifespan up	Yeast growth inh	RAM network inh	WT yeast gro inh	RAM 5-FOA
Cc1ccccc1-c1nnn(CC(=O)Nc2ccc3c(c2)OCCO3)n1	x	x	11.5*	6.2	3.8
N#C/C(=C\c1ccc(Sc2ccccc2)o1)c1nc2ccccc2[nH]1	2.1	-69.0	7.0	0.7	x
O=C(COC(=O)CNS(=O)(=O)c1cccc(Br)c1)Nc1ccccc1Sc1ccccc1	10.9	-48.4	15.0*	1.5	1.7
CCS(=O)(=O)c1nc(S(=O)(=O)c2ccc(C)cc2)c(NCCCN(C)C)s1	x	x	1.0	-1.9	x
O=C(Nc1cccc(Cl)c1)/C(=C\c1cccnc1)NC(=O)c1ccco1	x	x	-0.4	-5.0	x
COc1ccc(-c2nc3ccccc3c(=O)n2CCOc2c(C)cccc2C)cc1	13.1	-53.2	17.1*	-13.2	6.4
CCCCC1S/C(=N/N=C/c2ccc(OC)cc2)N(Cc2ccc(OC)cc2)C1=O (centres undefined)	4.6	-11.3	13.6*	5.0	6.4
C/C(CC1CC2=C(CC1(C)C)C(C)(C)CCC2)=N\NC(N)=S (centres undefined)	-1.9	13.0	13.2*	76.0*	1.1
O=C(C[n+]1cccc(NC(=O)c2ccccc2)c1)c1ccccc1	-3.7	-21.6	1.2	11.2	x
CCC(C)c1ccc(NC(=S)NCc2ccccc2OC)cc1 (centres undefined)	x	x	11.5*	76.8*	7.3
O=C(NCCO)/C(=C/c1cccc([N+](=O)[O-])c1)NC(=O)c1ccco1	x	x	1.2	-7.2	x
CCCC1S/C(=N/N=C/c2ccc(OC)cc2)N(Cc2ccccc2)C1=O (centres undefined)	1.9	-17.8	14.9*	7.5	3.3
CCCCCCCCNC(=O)/C(C#N)=C/c1ccc(SC)cc1	6.5	-57.2	12.5*	-12.2	3.3
CC(CNc1ccccc1O)C(=O)O (centres undefined)	3.1	7.5	0.3	-0.7	x
O=S(=O)(Nc1nc2ccccc2nc1Nc1ccc2c(c1)OCCO2)c1cccs1	-6.8	-69.0	11.5*	32.3	1.2
CN(C)/C=C(\C#N)C(=O)c1cccc(Oc2ccc(Br)cc2)c1	-7.4	-61.0	0.0	-9.5	x
COc1ccccc1C/C(N)=N/OC(=O)/C=C/c1ccccc1	x	x	0.9	12.1	x
O=C1OC(c2ccccc2)=C/C1=C/N1CCCCC1	-3.8	-22.6	0.2	-2.5	x
O=C(NCc1ccc(Cl)cc1)c1ccc(N2CCCC2=O)cc1	x	x	-0.1	-1.9	x
O=C(NCCc1ccccc1)c1cc2sccc2n1Cc1ccccc1	-5.3	-81.6	4.4	6.8	x
CC(C)CN(C)C(=O)CCc1nnc(Cc2ccc(-c3ccccc3)cc2)o1	x	x	2.9	18.8	x
COc1cc2c(cc1NC(=O)C(C)Sc1ccc(C)cc1)oc1ccccc12 (centres undefined)	-5.5	-48.7	13.7*	12.8	3.9
CCC1(C)CC(CCNS(=O)(=O)c2ccc(C)cc2)(c2ccc(C)cc2)CCO1 (centres undefined)	-15.0	-52.8	15.9*	22.3	3.6

From PubChem BioAssay
